This is a sample that favours compounds with a hit; in the whole collection about 2.3% have one here.
TRPC6 inhibitor – mouse TRPC6 channel inhibition; HEK293-TRPC6, membrane potential dye, ACh-evoked depolarization; stronger effect = lower value; B-score at 10 µM; actives 1.1% (n = 310,000); AID 2553;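 active = B-score under library mean minus 3 SD, initial fluorescence not abnormally high, positive integrated signal ratio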;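 note: B-score derived from integrated fluorescence ratio over the kinetic read; more negative B-score means stronger inhibition of depolarization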
TRPC4 block – TRPC4 (mouse) channel inhibition; Q9QUQ5; HEK293 TRPC4beta/mu-opioid, DAMGO-evoked Fluo4 calcium flux; stronger effect = lower value; B-score at 10 µM; actives 0.39% (n = 300,000);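 active = B-score over 3 SD under the library average, no early fluorescence shift, positive overall ratio signal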
Target sequence (Q9QUQ5 whole entry, looked up): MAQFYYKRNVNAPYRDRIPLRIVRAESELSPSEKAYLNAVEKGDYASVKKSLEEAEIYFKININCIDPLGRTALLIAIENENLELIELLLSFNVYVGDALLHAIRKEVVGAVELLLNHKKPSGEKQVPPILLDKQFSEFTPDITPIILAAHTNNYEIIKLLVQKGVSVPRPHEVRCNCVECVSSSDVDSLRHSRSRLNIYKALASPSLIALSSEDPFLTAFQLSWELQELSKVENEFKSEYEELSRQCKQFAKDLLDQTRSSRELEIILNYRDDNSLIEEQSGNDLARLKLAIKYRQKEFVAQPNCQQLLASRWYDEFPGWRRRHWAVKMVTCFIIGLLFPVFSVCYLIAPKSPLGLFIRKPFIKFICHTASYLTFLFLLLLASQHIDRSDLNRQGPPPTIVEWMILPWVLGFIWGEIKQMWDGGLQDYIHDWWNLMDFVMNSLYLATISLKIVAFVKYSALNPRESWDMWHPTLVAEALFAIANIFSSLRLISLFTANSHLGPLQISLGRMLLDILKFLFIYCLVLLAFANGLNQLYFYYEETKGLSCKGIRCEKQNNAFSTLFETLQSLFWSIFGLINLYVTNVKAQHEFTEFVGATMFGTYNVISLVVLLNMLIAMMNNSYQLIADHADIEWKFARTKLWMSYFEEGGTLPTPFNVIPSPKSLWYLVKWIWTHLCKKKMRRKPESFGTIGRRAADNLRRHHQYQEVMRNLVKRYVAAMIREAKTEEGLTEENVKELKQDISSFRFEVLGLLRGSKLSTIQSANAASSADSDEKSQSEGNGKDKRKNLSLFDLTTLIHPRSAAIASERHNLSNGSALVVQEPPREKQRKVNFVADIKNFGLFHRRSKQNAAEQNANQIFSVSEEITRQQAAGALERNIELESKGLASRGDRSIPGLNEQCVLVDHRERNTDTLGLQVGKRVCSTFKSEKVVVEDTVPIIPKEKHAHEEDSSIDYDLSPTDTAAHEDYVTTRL
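material = TRPC4beta/mu-opioid receptor HEK293 cell line | probe or stimulus = sequential submaximal and maximal DAMGO stimulation | compound dosing = one concentration per compound | measured by = Fluo4 Ca2+ flux fluorescence | evaluation = integrated fluorescence ratio relative to baseline, converted to per-well B score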
TRPC6 activator – activates the mouse TRPC6 cation channel | Q61143 | HEK293-TRPC6 membrane potential dye fluorescence; stronger effect = higher value | B-score at 10 µM | actives 0.13% (n = 310,000) | AID 2550;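 active = B-score of the integrated fluorescence ratio above library mean plus 3 SD, and starting fluorescence ratio within library mean plus 5 SD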;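 note: higher score means more depolarization so channel activation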
TRPC4 PAM – TRPC4 (mouse) allosteric potentiation | Q9QUQ5 | HEK293 TRPC4beta/mu-opioid, DAMGO EC20, Fluo-4 Ca2+ flux; stronger effect = higher value | B-score at 10 µM | AID 2227 | actives 0.42% (n = 310,000);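 active = B-score of calcium response area above 5 SD of library B-scores, with initial fluorescence ratio within 5 SD of library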;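 note: B-score of integrated fluorescence ratio over time as area under calcium response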
TRPC4 act – activators of mouse TRPC4 channel; Q9QUQ5; HEK293 TRPC4beta/mu-opioid, Fluo4 calcium fluorescence; stronger effect = higher value; B-score at 10 µM; actives 0.49% (n = 310,000); AID 2237;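 active = B-score above 5 SD of library B-scores, and initial fluorescence ratio not above library mean plus 5 SD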;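 note: positive B-score marks a calcium rise read as TRPC4 activation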
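Test system: HEK293 cells stably co-expressing mouse TRPC4beta and mu-opioid receptor | Schedule: Fluo4 dye loading 45 min at room temperature, 110 s recording | Measured by: Kinetic Fluo4 calcium fluorescence, 5 s baseline at 1 Hz | Evaluation: B score of integrated ratio | Controls: Buffer (low) and maximal DAMGO (high)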
TRPC4 spec 2 – second check of whether TRPC6 inhibitors also affect mouse TRPC4; shares compounds with TRPC6 inhibitor; HEK293 TRPC4/MOR, membrane potential dye fluorescence; channel activated by saturating DAMGO dose; inhibition, % at 10 µM; actives 42% (n = 920); AID 2776;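 active = compounds whose fluorescence signal differed from control wells by over 3 SD, either direction, in both duplicate plates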
TRPC4 spec – selectivity of TRPC6 inhibitors: effect on mouse TRPC4; AID 2777; HEK293 TRPC4/mu-opioid, membrane potential fluorescence; shares compounds with TRPC6 inhibitor; actives 61% (n = 920); activity change, negative = inhibition, % at 10 µM;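 active = rise or fall in signal beyond 3 SD of buffer-only wells in both replicate plates, either sign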;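 note: integrated kinetic ratio of fluorescence range over baseline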
HEK293 MPD ctr 2-1 – second counter-screen for TRPC6 inhibitors: parental HEK293 cells; shares compounds with TRPC6 inhibitor; parental HEK293 membrane potential dye fluorescence; maximal acetylcholine challenge after compound addition; signal change vs control, % at 10 µM; actives 31% (n = 920); AID 2779;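 active = membrane potential signal moving either way by over 3 SD of the maximum-effect control, in both duplicate plates, meaning non-specific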
HEK293 MPD ctr-1 – counter-screen for TRPC6 inhibitors: effect in parental HEK293 cells | membrane potential signal change, % at 10 µM | actives 60% (n = 920) | parental HEK293 membrane potential dye fluorescence | shares compounds with TRPC6 inhibitor;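 active = membrane potential signal shifting up or down by more than 3 SD of buffer-only wells, on both duplicate plates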
HEK293 MPD ctr-2 – checks TRPC6 modulator effects in parental HEK293 cells. membrane potential signal change, % at 10 µM. actives 51% (n = 2,400). shares compounds with TRPC6 inhibitor. membrane potential dye fluorescence. AID 488924;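 active = membrane potential signal moves up or down beyond 5 SD from buffer-only wells, on both duplicate plates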
HEK293 MPD ctr 2-2 – parental HEK293 nonspecific activity of TRPC6 modulators, second screen | inhibition, % at 10 µM | shares compounds with TRPC6 inhibitor | actives 14% (n = 2,400) | membrane potential dye fluorescence; after compound, maximal acetylcholine stimulation;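 active = membrane potential signal drops by more than 5 SD from the mean control signal, in both duplicate plates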;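 note: plate controls were acetylcholine ECmax control wells for no effect and buffer only wells for full effect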
TRPC4/MOR mod – selectivity of TRPC6 modulators against mouse TRPC4; actives 69% (n = 2,400); percent change from control (negative = decrease, positive = increase), % at 10 µM; AID 488927; HEK293 TRPC4/mu-opioid, membrane potential fluorescence; shares compounds with TRPC6 inhibitor;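 active = membrane potential signal moved up or down beyond 5 SD of buffer control wells, in both duplicate plates, actives on both sides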;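 note: plate controls were assay buffer wells for no effect and DAMGO maximal-effect wells for full effect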
TRPC4 ctr inh 2 – second check of whether TRPC6 modulators also affect mouse TRPC4; AID 488928; shares compounds with TRPC6 inhibitor; actives 55% (n = 2,400); HEK293 TRPC4/mu-opioid, membrane potential dye fluorescence; stimulated with maximal-effect DAMGO; inhibition, % at 10 µM;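 active = drop in membrane potential signal beyond 5 SD of the control wells in both duplicate plates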;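 note: TRPC4 counter screen for TRPC6 hits run under conditions tuned for TRPC6 not TRPC4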
TRPC6 inh conf – mouse TRPC6 inhibitor confirmation; shares compounds with TRPC6 inhibitor; HEK293-TRPC6, membrane potential dye, ACh-evoked depolarization; inhibition, % at 10 µM; actives 43% (n = 3,300); AID 488960;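 active = fluorescence ratio falls more than 5 SD below the full-stimulation control mean, in both duplicate runs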;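 note: integrated fluorescence ratio of peak minus minimum over baseline after agonist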
TRPC6 act confirm – mouse TRPC6 activator confirmation; shares compounds with TRPC6 inhibitor; HEK293-TRPC6 membrane potential dye fluorescence, FDSS; activation, % at 10 µM; actives 11% (n = 2,800); AID 488961;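 active = ratio signal rise beyond 5 SD above unstimulated control wells' mean, seen in both duplicate runs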;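 note: plate controls were buffer EC0 wells for no effect and acetylcholine ECmax response for full effect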
Starred values were filed as active, the others as inactive; i = inactive; nt = no result shown.

SMILES | TRPC6 inhibitor | TRPC4 block | TRPC6 activator | TRPC4 PAM | TRPC4 act | TRPC6 inh conf | TRPC6 act confirm | others
CCOC(=O)C1=C(c2ccccc2)NC(=O)NC1c1ccc(O)c(OCC)c1 (stereo unspecified) | i | i | i | i | i | nt | nt
Nc1c2c(nc3ccn(Cc4ccccc4)c(=O)c13)CCC2 | -7.5* | i | i | i | i | 73%* | i | TRPC4 spec 2=72%*;TRPC4 spec=-22%*;HEK293 MPD ctr 2-1=-10%*;HEK293 MPD ctr-1=-353%*
CC(=O)NC(CC(=O)Nc1nc(C)cs1)c1ccccc1 (stereo unspecified) | i | i | i | i | i | nt | nt
CCn1cc(CN2CCC(n3nccc3NC(=O)Cc3ccccc3)CC2)cn1 | i | i | i | i | i | nt | nt
Cc1ccc(N(CCC#N)C(=O)COC(=O)c2cc(C)no2)cc1 | i | i | i | i | i | nt | nt
CCOC(=O)/C(=N\Nc1ccccc1[N+](=O)[O-])c1csc(N)n1 | -5.2* | i | i | i | i | i | i | HEK293 MPD ctr-2=i;HEK293 MPD ctr 2-2=i;TRPC4/MOR mod=-18%*;TRPC4 ctr inh 2=i
COc1ccc(C(CNc2nc(-c3cccnc3)nc3ccccc23)N(C)C)cc1 (stereo unspecified) | -7.5* | i | i | i | 188* | 55%* | i | HEK293 MPD ctr-2=-277%*;HEK293 MPD ctr 2-2=i;TRPC4/MOR mod=-38%*;TRPC4 ctr inh 2=90%*
CN1CCN(CCCN2c3ccccc3Sc3ccc(Cl)cc32)CC1 | i | i | i | i | i | nt | nt
COc1cccc(-c2cc(C(=O)Nn3cnnc3)c3ccccc3n2)c1 | i | i | i | i | i | nt | nt
c1ccc(-c2nc(NCCCn3ccnc3)c3ccccc3n2)cc1 | -5.2* | i | i | i | i | 61%* | i | HEK293 MPD ctr-2=-220%*;HEK293 MPD ctr 2-2=i;TRPC4/MOR mod=-50%*;TRPC4 ctr inh 2=72%*
CCCc1cc(=O)oc2c(C)c(OCC(=O)NCCCn3ccnc3)ccc12 | -5.8* | i | i | i | i | i | i | HEK293 MPD ctr-2=-136%*;HEK293 MPD ctr 2-2=i;TRPC4/MOR mod=-20%*;TRPC4 ctr inh 2=i
Cc1cccn2c(=O)c3cc(C(=O)NC4CCCCC4)c(=N)n(Cc4ccc(F)cc4)c3nc12 | i | i | i | i | i | nt | nt
CCC(C)Nc1nc(-c2ccccn2)nc2ccccc12 (stereo unspecified) | -5.2* | i | i | i | i | i | i | HEK293 MPD ctr-2=-274%*;HEK293 MPD ctr 2-2=i;TRPC4/MOR mod=-40%*;TRPC4 ctr inh 2=53%*
CC(C)(C)C(=O)Cn1c(=N)n(Cc2ccccc2)c2ccccc21 | i | i | i | i | i | nt | nt
CCN1CCCC(Sc2nc3c([nH]2)c(=S)n(C)c(=O)n3C)C1 (stereo unspecified) | i | i | i | i | i | nt | nt
CCN(CC)CCCNCC(=O)Nc1ccc2c(c1)CCC2 | i | i | i | i | i | nt | nt
C=CCN(C(=O)CC(NC(C)=O)c1ccccc1)c1nc(-c2ccc(S(C)(=O)=O)cc2)cs1 (stereo unspecified) | -6.5* | i | i | i | i | i | i | HEK293 MPD ctr-2=i;HEK293 MPD ctr 2-2=i;TRPC4/MOR mod=i;TRPC4 ctr inh 2=i
O=C(/C(N=Nc1cccc([N+](=O)[O-])c1)=C(/O)c1ccc(Br)cc1)C(F)(F)F | -8.2* | i | i | i | i | 81%* | i | TRPC4 spec 2=75%*;TRPC4 spec=8.5%*;HEK293 MPD ctr 2-1=i;HEK293 MPD ctr-1=5.2%*
CCCCCNc1nc2sc3c(c2c(=O)n1-c1cccc(Cl)c1)CCN(C)C3 | -5.5* | i | i | i | i | 45%* | i | HEK293 MPD ctr-2=i;HEK293 MPD ctr 2-2=i;TRPC4/MOR mod=i;TRPC4 ctr inh 2=68%*
Cc1cc(C)cc(NC(=O)C2C3C=CC4(O3)C2C(=O)N(CCN2CCCCC2)C4C(=O)NC2CCCCC2)c1 (stereo unspecified) | i | i | i | i | i | nt | nt
COc1c(S(=O)(=O)NCCCn2ccnc2)ccc(Cl)c1Cl | i | i | i | i | i | nt | nt
COC(=O)c1ccc(CN2CCCC(CCC(=O)NCc3ccc(C)o3)C2)cc1 (stereo unspecified) | -7.9* | i | i | i | i | 56%* | i | TRPC4 spec 2=i;TRPC4 spec=0.0%*;HEK293 MPD ctr 2-1=i;HEK293 MPD ctr-1=3.2%*
Cc1oc(-c2ccccc2F)nc1CS(=O)CC(=O)NC1CC1 (stereo unspecified) | i | i | i | i | i | nt | nt
Clc1ccc(C2=NNC(=NCc3ccccc3)SC2)cc1 | i | i | i | i | i | nt | nt
C#CC[N+](C)(C)CCCCCCCCCC | i | i | i | i | i | nt | nt
CCOC(=O)c1c(C=O)c(C)n(Cc2ccc(Cl)cc2)c1C | i | i | i | i | i | nt | nt
Cc1c(C(=O)OC(C)CCN(C)C)oc2ccccc12 (stereo unspecified) | -9.7* | i | i | i | i | i | nt | TRPC4 spec 2=i;TRPC4 spec=7.3%*;HEK293 MPD ctr 2-1=i;HEK293 MPD ctr-1=11%*
COc1cccc(OCc2cc(C(=O)NCCN3CCCCC3CO)no2)c1 (stereo unspecified) | i | i | i | i | i | nt | nt
OCCOCCn1c(-c2ccccc2)nc(=S)c2c1CCCC2 | -7.7* | i | i | i | i | 60%* | i | HEK293 MPD ctr-2=-322%*;HEK293 MPD ctr 2-2=86%*;TRPC4/MOR mod=-52%*;TRPC4 ctr inh 2=53%*
